Runt-SMMHC FRET – inhibitors of RUNX1 Runt–CBFb-SMMHC binding, primary screen, biochemical, FRET, Cerulean-Runt, Venus-CBFb-SMMHC, uHTS; Runt-related transcription factor 1 (Homo sapiens) + Core-binding factor subunit beta …; Cerulean-Runt/Venus-CBFb-SMMHC FRET ratio 530/480, 1 h; inhibition, % at 20 µM; 0.74% of 220,000 active; AID 1434, 2008;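 active = mean inhibition across duplicate retests at 20 µM reaching about 50%, limit read from the data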;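 note: 0% = DMSO wells and 100% = wells with excess untagged CBFb-SMMHC; inhibitors lower the FRET ratio by blocking Runt binding to CBFb-SMMHC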
PERK inhibitor – block of dimerizer-induced PERK translation repression, primary screen, PERK inhibitor project, CHO PERK-DD cells, SEAP luminescence, HTS | CHO PERK-DD fusion, SEAP luminescence translation reporter | inhibition, % at 5.6 µM | 0.17% of 220,000 active;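 active = inhibition above the mean inhibition of all tested compounds plus 3 SD, set separately per screening campaign, cut at about 2.9% in these data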;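 note: PERK kinase domain activated by AP20187 dimerizer at 100 nM; 0% = DMSO with dimerizer and 100% = rapamycin at 8.4 µM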
Hck Nef HTS – inhibitors of Nef-activated human Hck kinase, primary screen, biochemical, Z-Lyte FRET, 384-well, Hck-YEEI. Tyrosine-protein kinase HCK (Homo sapiens), P08631. Recombinant Hck-YEEI plus Nef, Z-Lyte FRET kinase assay. inhibition, % at 20 µM. 0.68% of 220,000 active. AID 463187, 2010;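 active = Hck-Nef kinase inhibition above about 50%, limit read from the data; inactive = inhibition below that limit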;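 note: 0% = DMSO with Hck plus Nef and 100% = Hck alone without Nef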
Target sequence (P08631 whole entry, looked up): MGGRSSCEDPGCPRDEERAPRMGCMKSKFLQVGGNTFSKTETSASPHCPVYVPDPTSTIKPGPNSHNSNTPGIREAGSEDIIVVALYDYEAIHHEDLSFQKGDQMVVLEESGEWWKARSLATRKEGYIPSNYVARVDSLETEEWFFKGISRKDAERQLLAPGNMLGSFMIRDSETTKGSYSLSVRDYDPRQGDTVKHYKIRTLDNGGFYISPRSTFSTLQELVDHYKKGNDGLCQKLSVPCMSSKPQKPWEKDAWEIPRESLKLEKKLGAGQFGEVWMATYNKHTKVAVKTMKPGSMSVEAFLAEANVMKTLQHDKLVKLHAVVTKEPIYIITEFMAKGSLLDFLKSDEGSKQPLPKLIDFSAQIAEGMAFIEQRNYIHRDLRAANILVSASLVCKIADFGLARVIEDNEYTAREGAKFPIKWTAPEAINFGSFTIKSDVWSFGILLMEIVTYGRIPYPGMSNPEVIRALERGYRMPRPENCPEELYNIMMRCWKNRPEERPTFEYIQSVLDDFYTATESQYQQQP
RanGTP-Imp inh – inhibitors of RanGTP-importin-beta interaction, primary screen, biochemical, FRET, CFP-Ran, YFP-importin-beta, homogeneous. AID 2216, 2009. cell-free CFP-Ran/YFP-importin-beta FRET ratio. 1.1% of 300,000 active. Ran GTPase (GTP-bound) - importin-beta complex. inhibition, % (no concentration beside the values);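 active = more than half of the replicate wells show a fall in the fluorescence ratio signal beyond about 16%, limit read from the data, passing the limit was not always enough; inconclusive = exactly half of the replicate wells pass the set limit; inactive = fewer than half of replicates pass the limit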;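 note: 0% = DMSO wells and 100% = Ran loaded with GDP instead of GTP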
Runt-CBFb FRET – inhibitors of RUNX1 Runt–CBFb binding, primary screen, biochemical, FRET, Cerulean-Runt, Venus-CBFb, uHTS; Runt-related transcription factor 1 (Homo sapiens) + Core-binding factor subunit beta …; Cerulean-Runt/Venus-CBFb FRET ratio 530/480, 1 h; inhibition, % at 20 µM; 0.46% of 220,000 active; AID 1496, 2009;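 active = inhibition over about 50% at 20 µM in the single-dose screen, limit read from the data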;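 note: 0% = DMSO wells and 100% = excess unlabeled CBFb competitor control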
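Reagent – Venus-CBFb binding partner, 100 nM · Assay system – Cerulean-tagged RUNX1 Runt domain (FRET donor) fusion protein · Input – 100 nM per protein · Incubation – two 1 h room-temperature incubations shielded from light · Measured by – FRET fluorescence · Medium – Tris buffer pH 7.5 with salts and BSA · Benchmarks – unlabeled CBFb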
eIF4E 4G PPI – eIF4E–eIF4G protein interaction inhibitors, primary screen, biochemical, uHTS, TR-FRET, eIF4GI fragment. 0.37% of 220,000 active. TR-FRET eIF4E-eIF4GI(517-606) binding, 2 h. inhibition, % at 21.7 µM. AID 782, 2007;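 active = inhibition above about 30%, limit read from the data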;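 note: 0% = full FRET control wells and 100% = background wells lacking eIF4GI fragment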
* marks the source's active call; other numbers are inactive results; ? = inconclusive; / = not tested or not shown. Hits are enriched below; roughly 2.2% of the tested compounds scored in any of these assays.

SMILES | Runt-SMMHC FRET | PERK inhibitor | Hck Nef HTS | RanGTP-Imp inh | Runt-CBFb FRET | eIF4E 4G PPI
COc1ccc(C2(C)NC(=O)N(CC(=O)Nc3ccc(Br)c(C)c3)C2=O)cc1OC (stereo not drawn) | / | / | / | 21.3* | / | /
Cc1nn(CC(=O)Nc2sc3c(c2C#N)CCC(C(C)(C)C)C3)c(C)c1[N+](=O)[O-] (stereo not drawn) | 1.3 | 3.0* | -5.0 | 1.0 | -5.9 | 2.5
c1ccc(-c2ccc(-c3ccccn3)s2)nc1 | 3.7 | 0.2 | -4.7 | 17.8* | -3.4 | 7.1
CCC(C)[C@H](NS(=O)(=O)c1ccc(C)cc1)C(=O)N1CCC(C(=O)N[C@H](C(=O)O)c2ccccc2)CC1 (stereo partly drawn) | / | / | / | 0.4 | / | /
O=CN(/C=C1\Sc2ccccc2C1=O)Cc1ccccc1 | 66.8* | 0.9 | 15.2 | ? | 37.1 | -5.5
OCCCNc1c2ccccc2nc2ccccc12 | / | / | / | 50.8* | / | /
Nc1ccc(S(=O)(=O)N2CCCc3ccccc32)cc1 | -1.0 | 1.6 | 2.3 | -2.2 | 0.0 | 62.4*
Nc1cc(=O)[nH]c(SCC(=O)Nc2ccc(Oc3ccccc3)cc2)n1 | / | / | / | 32.3* | / | /
CN(CC(=O)O)S(=O)(=O)c1cccs1 | -4.7 | 1.1 | -2.3 | -1.1 | 0.3 | -3.4
COCCCNc1nc2nonc2nc1N1CCN(Cc2cccc(C)c2)CC1 | 82.1* | -0.1 | 2.8 | -0.1 | 24.5 | -1.6
CC(=O)c1cccc(NC(=O)C2CCN(S(=O)(=O)c3c(C)n[nH]c3C)CC2)c1 | -0.3 | 0.9 | 2.8 | 0.2 | 100.2* | 0.1
O=C(c1cc([N+](=O)[O-])ccc1Cl)N1CCN(c2ccc(F)cc2)CC1 | -0.6 | 0.3 | 3.1 | -0.7 | -1.8 | 0.4
C=CCNc1nc(NCc2ccccc2)c(C#N)c2c1CN(C)CC2 | 65.0* | -0.3 | 6.3 | 108.6* | 35.0 | 3.5
Cc1ccc(CNC(=O)c2cc3c(=O)n4cccc(C)c4nc3n(CC3CCCO3)c2=N)cc1 (stereo not drawn) | 41.7 | / | / | / | 16.7 | /
CCC(=O)Oc1ccc(C/C(=N\O)c2ccc(O)cc2O)o1 | -1.7 | 1.3 | 2.3 | 3.6 | 5.5 | -2.0
CCCC(=O)Nc1nnc(-c2ccc3c(c2)OCCO3)o1 | 0.6 | 1.0 | 12.5 | 0.5 | -0.3 | 0.1
COc1ccc(C(=O)CCc2ccccc2)c(O)c1 | / | / | / | -3.5 | / | /
COc1ccc(CCN2CC(C(=O)NCCc3ccccc3)CC2=O)cc1OC (stereo not drawn) | -3.4 | -0.2 | 21.2 | 0.2 | -0.2 | 1.6
O=C(CSc1nc(-c2ccc(F)cc2)cs1)NCCN1C(=O)CSC1=O | -3.0 | 1.1 | 1.1 | 9.7 | -2.1 | 4.2
COc1cccc(C(=O)Nc2nnc(-c3ccccc3)s2)c1 | / | / | / | 2.4 | / | /
O=c1oc2cc(O)ccc2cc1S(=O)(=O)c1ccccc1 | / | / | / | 133.3* | / | /
CN1C2=C(C(=O)CC(C)(C)C2)C(c2cccs2)C2=C1CC(C)(C)CC2=O | / | / | / | 60.5* | / | /
O=C(O)C1Cc2c([nH]c3ccccc23)C(c2ccc3c(c2)OCO3)N1 (stereo not drawn) | 47.6 | 0.1 | 1.1 | -3.1 | 4.1 | -2.8
CCOc1ccc(C2C(C#N)=C(N)SC(N)=C2C#N)cc1OCC | 26.8 | / | / | 33.1* | 11.9 | -2.1
COc1cccc(CN2CCCCC2C(=O)O)c1 (stereo not drawn) | -2.2 | 0.3 | -15.3 | 1.5 | -0.9 | 0.3
SMILES | Runt-SMMHC FRET | PERK inhibitor | Hck Nef HTS | RanGTP-Imp inh | Runt-CBFb FRET | eIF4E 4G PPI
CCOC(=O)c1cccc(OS(=O)(=O)Cc2ccccc2)c1 | / | / | / | -1.0 | / | /
CCn1c(C)nc2cc(-c3nnc(-c4c(-c5ccccc5)noc4C)o3)ccc21 | 0.1 | -1.8 | -1.0 | 4.6 | 1.0 | 2.6
CCC(Sc1nnnn1-c1ccccc1)C(=O)NC(C)c1ccccc1 (stereo not drawn) | 1.4 | -1.4 | 0.2 | 5.2 | -0.3 | -10.9
Cc1cccc(-n2c(O)c(C=Nc3cc(O)ccc3C)c3ccccc3c2=O)n1 | -30.0 | -0.1 | 0.3 | -2.0 | -23.8 | 3.6
O=c1c([N+](=O)[O-])cc(C(F)(F)F)cn1Cc1c(Cl)cccc1Cl | 4.5 | 3.3* | 0.5 | -1.1 | -1.8 | 1.8
O=C1OCC/C1=C\OCCCO/C=C1\CCOC1=O | -2.0 | 1.1 | 12.2 | 1.2 | -1.5 | 85.8*
Oc1ccc(Br)cc1-c1ccn[nH]1 | -0.1 | -0.1 | 7.3 | 0.5 | -0.2 | -10.1
Cc1ccc(-n2c(-c3ccc(Cl)cc3)c[n+]3c2CCC3)cc1 | 1.4 | 1.4 | 4.3 | 2.6 | -0.9 | 94.2*
Cc1ccc(C)c(Cn2nc(-c3ccccc3)ccc2=O)c1 | / | / | / | 2.6 | / | /
Cc1ccc(-c2c(C)nn3c(N4CCOCC4)cc(C)nc23)cc1 | / | / | / | 1.1 | / | /
CC(C)C(=O)Nc1ccc2c(c1)nc(CCN1CCN(C)CC1)n2C | -1.4 | 3.6* | 1.1 | 6.2 | 2.5 | -1.0
CCCCOc1ccc(C2OC34CCCCC3C(C#N)(C#N)C2(C#N)C(=N)O4)cc1 (stereo not drawn) | 12.8 | 0.3 | -0.7 | -1.7 | 24.8 | -6.8
CCOc1ccc(N(CC(=O)NC2CCCCC2)S(=O)(=O)c2ccc(C)cc2)cc1 | / | / | / | 3.6 | / | /
Cc1ccc(C2=C/C(=C/c3cccnc3)C(=O)O2)c(C)c1 | -1.7 | 0.4 | 1.9 | 33.8* | 1.6 | 8.2
Cc1cccn2c(=O)c3cc(C(=O)NC4CCCCC4)c(=N)n(Cc4ccccc4)c3nc12 | / | / | / | 186.0* | / | /
CN(C)c1ccc(/C=c2/sc3n(c2=O)NC2(c4ccccc4)N(C)C(=O)N(C)C2(c2ccccc2)N=3)cc1 (stereo not drawn) | -42.6 | -0.7 | -19.9 | 20.4* | -12.3 | 3.7
CC1=NOC(=O)/C1=C\c1ccc(-c2cccc(Cl)c2)o1 | 55.4* | -0.8 | 7.1 | 3.3 | 20.7 | 1.9
Cc1ccc2ccccc2[n+]1CCCS(=O)(=O)[O-] | 1.0 | 0.8 | 0.8 | 4.7 | -1.1 | 2.4
CCOc1ccc(-c2cc(CCCC(=O)Nc3cccc(OC)c3)no2)cc1 | -1.9 | 0.9 | -2.7 | 26.6* | -1.5 | 2.7
N=c1c(C(=O)NCC2CCCO2)cc2c(=O)n3ccccc3nc2n1C1CCCCC1 (stereo not drawn) | / | / | / | 12.2 | / | /
CCOC(=O)/C(C#N)=C/c1ccc(OC(=O)c2ccccn2)cc1 | 22.4 | 0.3 | 1.5 | 2.7 | 8.3 | 30.7*
N#C/C(=C/c1ccncc1)c1nc2ccccc2s1 | -39.8 | 0.1 | 16.0 | 84.0* | -16.5 | -5.7
O=c1oc2c(CN3CCOCC3)c(O)ccc2c2c1CCCC2 | 66.2* | -1.0 | 54.2* | 33.3* | 41.5 | 1.2
